# Assay results as given in ChEMBL document CHEMBL1157645, “Synthesis of 2-(thienyl-2-yl or -3-yl)-4-furyl-6-aryl pyridine derivatives and evaluation of their topoisomerase I and II inhibitory activity, cytotoxicity, and structure-activity relationship” (Bioorg Med Chem, 2010).
# Experiments:
# HCT-15 = experiment: Cytotoxicity against human HCT15 cells in presence of 10% fetal bovine serum; format: functional, cell-based
# Method in brief: (§1)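 Cells cultured per supplier's instructions and seeded at 2–4 × 10⁴ cells per well. On day 2 the medium was replaced with medium containing graded compound concentrations. On day 4 cell counting kit-8 was added for a further 4 h, and absorbance was read at 450 nm. Values are 50% inhibitory concentrations, given as mean from three experiments run in triplicate.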
# HeLa = experiment: Cytotoxicity against human HeLa cells in presence of 10% fetal bovine serum; format: functional, cell-based; method in brief: as §1
# [1] = target: DNA topoisomerase 2-alpha (Homo sapiens) (UniProt P11388); experiment: Inhibition of human recombinant DNA topoisomerase 2 assessed as inhibition of relaxation of supercoiled pBR322 DNA at 100 uM by agarose gel electrophoresis
# Chain of DNA topoisomerase 2-alpha (Homo sapiens) (P11388 whole entry): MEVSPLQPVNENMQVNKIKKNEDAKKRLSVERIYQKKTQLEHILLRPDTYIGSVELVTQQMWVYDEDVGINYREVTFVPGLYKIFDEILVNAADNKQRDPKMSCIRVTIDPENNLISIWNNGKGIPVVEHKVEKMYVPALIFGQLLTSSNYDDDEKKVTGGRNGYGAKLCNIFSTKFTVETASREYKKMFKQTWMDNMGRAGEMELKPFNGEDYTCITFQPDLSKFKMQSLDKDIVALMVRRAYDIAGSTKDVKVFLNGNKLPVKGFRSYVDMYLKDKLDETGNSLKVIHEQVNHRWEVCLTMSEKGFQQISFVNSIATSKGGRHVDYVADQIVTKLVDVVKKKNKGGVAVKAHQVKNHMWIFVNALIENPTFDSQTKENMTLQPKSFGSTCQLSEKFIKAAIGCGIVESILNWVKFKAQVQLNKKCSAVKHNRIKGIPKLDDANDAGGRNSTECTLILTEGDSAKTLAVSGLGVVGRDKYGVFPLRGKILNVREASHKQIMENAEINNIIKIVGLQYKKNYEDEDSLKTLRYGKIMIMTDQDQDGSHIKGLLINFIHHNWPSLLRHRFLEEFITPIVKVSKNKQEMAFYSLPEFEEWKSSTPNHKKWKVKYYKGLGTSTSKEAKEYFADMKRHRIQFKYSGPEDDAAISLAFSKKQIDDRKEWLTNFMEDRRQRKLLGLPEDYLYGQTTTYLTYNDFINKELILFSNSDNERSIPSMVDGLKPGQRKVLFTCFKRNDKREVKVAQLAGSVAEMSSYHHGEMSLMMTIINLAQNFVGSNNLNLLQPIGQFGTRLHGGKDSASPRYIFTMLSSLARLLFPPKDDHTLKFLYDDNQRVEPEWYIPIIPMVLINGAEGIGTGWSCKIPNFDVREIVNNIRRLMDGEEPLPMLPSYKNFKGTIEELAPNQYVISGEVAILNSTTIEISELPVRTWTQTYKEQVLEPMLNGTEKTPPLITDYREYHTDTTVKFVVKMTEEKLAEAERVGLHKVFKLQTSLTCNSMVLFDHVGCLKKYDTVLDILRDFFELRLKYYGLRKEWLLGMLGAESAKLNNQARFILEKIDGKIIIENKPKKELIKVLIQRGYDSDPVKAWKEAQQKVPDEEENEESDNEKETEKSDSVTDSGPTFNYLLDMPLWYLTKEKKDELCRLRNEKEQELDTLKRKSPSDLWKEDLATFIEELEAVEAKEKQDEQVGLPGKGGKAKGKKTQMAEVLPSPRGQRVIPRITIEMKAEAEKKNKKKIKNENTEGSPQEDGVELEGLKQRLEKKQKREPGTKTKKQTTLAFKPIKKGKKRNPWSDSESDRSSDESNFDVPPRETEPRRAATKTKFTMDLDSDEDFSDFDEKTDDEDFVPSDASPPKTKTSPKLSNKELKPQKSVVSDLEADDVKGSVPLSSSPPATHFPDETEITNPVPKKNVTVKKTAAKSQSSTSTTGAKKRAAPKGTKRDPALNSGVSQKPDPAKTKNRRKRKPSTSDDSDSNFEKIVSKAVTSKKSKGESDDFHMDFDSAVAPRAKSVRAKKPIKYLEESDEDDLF
# Method in brief: (§2)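 pBR322 DNA was incubated with two units of human topo IIα, with or without compound (DMSO stocks at 20 mM), in 10 mM Tris–HCl pH 7.9 with 50 mM NaCl, 5 mM MgCl₂, 1 mM EDTA, 1 mM ATP and BSA, for 30 min at 30 °C. The reaction was stopped with EDTA and run on 1% agarose in TAE at 25 V for 4 h. Gels were stained with ethidium bromide, and supercoiled DNA was quantified under UV.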
# [2] = target: T1, DNA topoisomerase 1 (Homo sapiens) (UniProt P11387); experiment: Inhibition of human recombinant topoisomerase 1 assessed as inhibition of relaxation of supercoiled pBR322 DNA at 100 uM by agarose gel electrophoresis
# T1 sequence (whole entry): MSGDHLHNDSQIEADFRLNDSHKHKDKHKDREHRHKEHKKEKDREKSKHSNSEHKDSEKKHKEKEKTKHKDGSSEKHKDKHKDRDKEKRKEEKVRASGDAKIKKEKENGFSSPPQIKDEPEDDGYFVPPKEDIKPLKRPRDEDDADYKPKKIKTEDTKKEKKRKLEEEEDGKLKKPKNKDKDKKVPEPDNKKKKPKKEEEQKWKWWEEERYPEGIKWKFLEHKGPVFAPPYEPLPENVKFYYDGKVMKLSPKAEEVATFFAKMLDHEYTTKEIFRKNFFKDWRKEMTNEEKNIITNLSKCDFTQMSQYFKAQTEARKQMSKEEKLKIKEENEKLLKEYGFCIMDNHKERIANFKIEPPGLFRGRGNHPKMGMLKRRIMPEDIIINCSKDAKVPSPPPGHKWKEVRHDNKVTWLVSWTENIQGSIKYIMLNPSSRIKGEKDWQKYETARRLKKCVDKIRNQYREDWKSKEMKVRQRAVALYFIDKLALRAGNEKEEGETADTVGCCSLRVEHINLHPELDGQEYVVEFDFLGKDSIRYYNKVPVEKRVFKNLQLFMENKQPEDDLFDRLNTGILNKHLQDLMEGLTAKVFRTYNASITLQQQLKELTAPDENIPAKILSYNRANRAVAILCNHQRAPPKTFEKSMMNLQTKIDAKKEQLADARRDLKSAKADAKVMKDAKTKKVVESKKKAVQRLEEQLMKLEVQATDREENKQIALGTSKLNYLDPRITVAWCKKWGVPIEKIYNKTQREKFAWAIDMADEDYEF
# Method in brief: (§3)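 100 ng pBR322 DNA was incubated with 0.4 units of recombinant human topo I, with or without compound (DMSO stocks at 20 mM), for 30 min at 37 °C in 10 mM Tris–HCl pH 7.9, 150 mM NaCl, 0.1% BSA, 1 mM spermidine and 5% glycerol. The reaction was stopped with sarkosyl/bromophenol blue/glycerol and run on 1% agarose in TAE at 15 V for 7 h. Relaxation was read from ethidium bromide staining.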
# DU-145 = experiment: Cytotoxicity against human DU145 cells in presence of 10% fetal bovine serum; format: functional, cell-based; method in brief: as §1
# K562 = experiment: Cytotoxicity against human K562 cells in presence of 10% fetal bovine serum; format: functional, cell-based; method in brief: as §1
# MCF7 = experiment: Cytotoxicity against human MCF7 cells in presence of 10% fetal bovine serum; format: functional; method in brief: as §1
# [3] = target: DNA topoisomerase 2-alpha (Homo sapiens) (UniProt P11388); experiment: Inhibition of human recombinant DNA topoisomerase 2 assessed as inhibition of relaxation of supercoiled pBR322 DNA at 20 uM by agarose gel electrophoresis; method in brief: as §2
# [4] = target: T1, DNA topoisomerase 1 (Homo sapiens); experiment: Inhibition of human recombinant topoisomerase 1 assessed as inhibition of relaxation of supercoiled pBR322 DNA at 20 uM by agarose gel electrophoresis; method in brief: as §3
SMILES,IC50 (HCT-15) [µM],IC50 (HeLa) [µM],inhibition [1] [%],inhibition [2] [%],IC50 (DU-145) [µM],IC50 (K562) [µM],IC50 (MCF7) [µM],inhibition [3] [%],inhibition [4] [%]
Clc1ccc(-c2cc(-c3ccco3)cc(-c3cccs3)n2)cc1,> 100,32.7,31.4,2.7,> 100,> 100,24.6,,
Clc1ccc(-c2cc(-c3cccnc3)nc(-c3cccs3)c2)o1,1.24,14.6,51.5,25.8,13,22.3,2.87,30.9,
Cc1ccc(-c2cc(-c3ccc(Cl)o3)cc(-c3ccsc3)n2)cc1,7.41,16.2,78.9,2.6,21.2,19.9,0.63,70.2,
Clc1ccc(-c2cc(-c3cccs3)nc(-c3ccccc3Cl)c2)o1,6.19,18.5,35,41.3,16.8,17.2,1.93,15.4,8
Clc1ccc(-c2cc(-c3ccsc3)nc(-c3ccco3)c2)o1,> 50,> 50,78.6,8.2,18.9,22.4,21.3,63.8,
Cc1ccc(-c2cc(-c3ccc(Cl)o3)cc(-c3cccs3)n2)cc1,9.89,16.3,21.8,41.8,19.3,21.5,1.33,,9.3
Clc1ccc(-c2cc(-c3ccco3)nc(-c3cccs3)c2)o1,> 50,18.8,38.5,16,21.8,16,5.27,25.5,
Cc1ccccc1-c1cc(-c2ccc(Cl)o2)cc(-c2ccsc2)n1,4.63,9.77,59.6,6.7,24.8,18.4,1.23,46.3,
Cc1cccc(-c2cc(-c3ccc(Cl)o3)cc(-c3ccsc3)n2)c1,21.7,20.3,64.1,7.5,17.9,20.2,1.28,56.7,
Clc1ccc(-c2cc(-c3ccc(Cl)o3)cc(-c3ccsc3)n2)cc1,5.19,8.41,75.9,29.8,19.5,18.7,1.77,65.7,5.2
COc1cccc2c1C(=O)c1c(O)c3c(c(O)c1C2=O)C[C@@](O)(C(=O)CO)C[C@@H]3O[C@H]1C[C@H](N)[C@H](O)[C@H](C)O1.Cl [DOXORUBICIN HYDROCHLORIDE],2.32,,,,1.98,2.45,1.25,,
